≈ marks a conversion by molar mass, not a printed value.
How the values were obtained:
Pseudomonas aeruginosa [1] = assay: Antibacterial activity against Pseudomonas aeruginosa NCTC 13437 assessed as bacterial growth inhibition incubated for overnight by microbroth dilution method; type: functional
How it was run: (§1)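 Broth microdilution in Tryptic Soy Broth. DMSO stocks were diluted in TSB as 2-fold series. Overnight TSB cultures were back-diluted to OD 0.01 and mixed 1:1 with compound. Incubation was overnight at 37 °C. MIC was the lowest concentration without visible growth (<0.1 OD600). DMSO vehicle was checked at equivalent concentrations.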

Escherichia coli [2] = assay: Antibacterial activity against Escherichia coli NCTC 12923 assessed as bacterial growth inhibition incubated for overnight by microbroth dilution method; type: functional; how it was run: as §1
Klebsiella pneumoniae [3] = assay: Antibacterial activity against ESBL Klebsiella pneumoniae NCTC 13368 assessed as bacterial growth inhibition incubated for overnight by microbroth dilution method
Klebsiella pneumoniae [4] = assay: Antibacterial activity against Klebsiella pneumoniae M6 assessed as bacterial growth inhibition incubated for overnight by microbroth dilution method
Acinetobacter baumannii [5] = assay: Antibacterial activity against Acinetobacter baumannii ATCC 17978 assessed as bacterial growth inhibition incubated for overnight by microbroth dilution method; type: functional; how it was run: as §1
Acinetobacter baumannii [6] = assay: Antibacterial activity against Acinetobacter baumannii AYE assessed as bacterial growth inhibition incubated for overnight by microbroth dilution method; type: functional; how it was run: as §1
Pseudomonas aeruginosa [7] = assay: Antibacterial activity against Pseudomonas aeruginosa PAO1 assessed as bacterial growth inhibition incubated for overnight by microbroth dilution method; type: functional; how it was run: as §1
Enterococcus faecium = assay: Antibacterial activity against vancomycin resistant Enterococcus faecium NCTC 12204 assessed as bacterial growth inhibition incubated for overnight by microbroth dilution method; type: functional
How it was run: (§2)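 Microbroth dilution in Tryptic Soy Broth. DMSO stocks were diluted in TSB as 2-fold series. Overnight TSB cultures were back-diluted to OD 0.01 and mixed 1:1 with compound. Incubation was overnight at 37 °C. MIC is the lowest concentration with no visible growth (<0.1 OD600). DMSO at equivalent concentrations was checked.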

Enterococcus faecalis [8] = assay: Antibacterial activity against vancomycin sensitive Enterococcus faecalis NCTC 775 assessed as bacterial growth inhibition incubated for overnight by microbroth dilution method
Enterococcus faecalis [9] = assay: Antibacterial activity against vancomycin resistant Enterococcus faecalis NCTC 12201 assessed as bacterial growth inhibition incubated for overnight by microbroth dilution method; type: functional; how it was run: as §2
Staphylococcus aureus [10] = assay: Antibacterial activity against methicillin resistant Staphylococcus aureus USA 300 assessed as bacterial growth inhibition incubated for overnight by microbroth dilution method; type: functional; how it was run: as §2
Staphylococcus aureus [11] = assay: Antibacterial activity against methicillin resistant Staphylococcus aureus NCTC 13616 assessed as bacterial growth inhibition incubated for overnight by microbroth dilution method; type: functional; how it was run: as §2
Staphylococcus aureus [12] = assay: Antibacterial activity against methicillin sensitive Staphylococcus aureus ATCC 9144 assessed as bacterial growth inhibition incubated for overnight by microbroth dilution method; type: functional; how it was run: as §2
Staphylococcus aureus [13] = assay: Antibacterial activity against methicillin sensitive Staphylococcus aureus 1199B assessed as bacterial growth inhibition incubated for overnight by microbroth dilution method; type: functional; how it was run: as §2
Pseudomonas aeruginosa [14] = assay: Synergistic antibacterial activity against Pseudomonas aeruginosa NCTC 13437 assessed as fold change in rifampicin MIC at <=0.25 times MIC incubated for overnight by microbroth dilution checkerboard assay relative to rifampicin alone; type: functional
How it was run: (§3)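 Checkerboard microdilution in Tryptic Soy Broth, run like the MIC assay. Overnight TSB cultures were back-diluted to OD 0.01 and added 1:1 to the combined two-fold series of both agents, then incubated overnight at 37 °C. Growth/no-growth was called at <0.1 OD600. MICs alone were read on the same plates. FIC index came from the most synergistic well; three independent repeats, mean ± SD.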

Acinetobacter baumannii [15] = assay: Synergistic antibacterial activity against Acinetobacter baumannii ATCC 17978 assessed as fold change in rifampicin MIC at <=0.25 times MIC incubated for overnight by microbroth dilution checkerboard assay relative to rifampicin alone; type: functional
How it was run: (§4)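 Checkerboard microdilution under MIC conditions (TSB, overnight, 37 °C). Two-fold series of each agent were combined on one plate before bacteria were added, and single-agent MICs were measured on the same plate. FIC = sum of combination MIC/alone MIC for each agent, taken from the most synergistic well. Three independent repeats, mean ± SD. ≤0.5 was taken as strong synergy and 0.5–<1 as weak.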

Klebsiella pneumoniae [16] = assay: Synergistic antibacterial activity against […] Klebsiella pneumoniae M6 assessed as rifampicin MIC at <=0.25 times MIC incubated for overnight by microbroth dilution checkerboard assay; type: functional
How it was run: (§5)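 Checkerboard run under the MIC conditions (TSB, overnight, 37 °C). Antibiotic and lipoguanidine 2-fold series were combined on one plate before bacteria were added. Growth/no-growth was scored as for the MIC (<0.1 OD600). Single-agent MICs were measured on the same plates. Three independent repeats were done.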

Escherichia coli [17] = assay: Synergistic antibacterial activity against Escherichia coli NCTC 12923 assessed as fold change in rifampicin MIC at <=0.25 times MIC incubated for overnight by microbroth dilution checkerboard assay relative to rifampicin alone; type: functional; how it was run: as §4
Acinetobacter baumannii [18] = assay: Synergistic antibacterial activity against Acinetobacter baumannii AYE assessed as rifampicin MIC at <=0.25 times MIC incubated for overnight by microbroth dilution checkerboard assay; type: functional; how it was run: as §4
Escherichia coli [19] = assay: Synergistic antibacterial activity against Escherichia coli NCTC 12923 assessed as rifampicin MIC at <=0.25 times MIC incubated for overnight by microbroth dilution checkerboard assay; type: functional; how it was run: as §4
Pseudomonas aeruginosa [20] = assay: Synergistic antibacterial activity against Pseudomonas aeruginosa PAO1 assessed as fold change in rifampicin MIC at <=0.25 times MIC incubated for overnight by microbroth dilution checkerboard assay relative to rifampicin alone; type: functional; how it was run: as §3
Klebsiella pneumoniae [21] = assay: Synergistic antibacterial activity against Klebsiella pneumoniae NCTC 13368 assessed as fold change in rifampicin MIC at <=0.25 times MIC incubated for overnight by microbroth dilution checkerboard assay relative to rifampicin alone; type: functional; how it was run: as §5
Pseudomonas aeruginosa [22] = assay: Synergistic antibacterial activity against Pseudomonas aeruginosa PAO1 assessed as rifampicin MIC at <=0.25 times MIC incubated for overnight by microbroth dilution checkerboard assay; type: functional; how it was run: as §3
Acinetobacter baumannii [23] = assay: Synergistic antibacterial activity against Acinetobacter baumannii ATCC 17978 assessed as rifampicin MIC at <=0.25 times MIC incubated for overnight by microbroth dilution checkerboard assay; type: functional; how it was run: as §4
Klebsiella pneumoniae [24] = assay: Synergistic antibacterial activity against Klebsiella pneumoniae NCTC 13368 assessed as rifampicin MIC at <=0.25 times MIC incubated for overnight by microbroth dilution checkerboard assay; type: functional; how it was run: as §4
Pseudomonas aeruginosa [25] = assay: Synergistic antibacterial activity against Pseudomonas aeruginosa NCTC 13437 assessed as rifampicin MIC at <=0.25 times MIC incubated for overnight by microbroth dilution checkerboard assay; type: functional; how it was run: as §3
Acinetobacter baumannii [26] = assay: Synergistic antibacterial activity against Acinetobacter baumannii AYE assessed as fold change in rifampicin MIC at <=0.25 times MIC incubated for overnight by microbroth dilution checkerboard assay relative to rifampicin alone; type: functional; how it was run: as §4

Row | Structure (SMILES) | MIC (Pseudomonas aeruginosa [1]) | MIC (Escherichia coli [2]) | MIC (Klebsiella pneumoniae [3]) | MIC (Klebsiella pneumoniae [4]) | MIC (Acinetobacter baumannii [5]) | MIC (Acinetobacter baumannii [6]) | MIC (Pseudomonas aeruginosa [7]) | MIC (Enterococcus faecium) | MIC (Enterococcus faecalis [8]) | MIC (Enterococcus faecalis [9]) | MIC (Staphylococcus aureus [10]) | MIC (Staphylococcus aureus [11]) | MIC (Staphylococcus aureus [12]) | MIC (Staphylococcus aureus [13]) | fold change (FC) (Pseudomonas aeruginosa [14]) | fold change (FC) (Acinetobacter baumannii [15]) | MIC (Klebsiella pneumoniae [16]) | fold change (FC) (Escherichia coli [17]) | MIC (Acinetobacter baumannii [18]) | MIC (Escherichia coli [19]) | other results
1 | CO[C@@H]1[C@@H](OC(N)=O)[C@@H](O)[C@H](Oc2ccc3c(O)c(NC(=O)c4ccc(O)c(CC=C(C)C)c4)c(=O)oc3c2C)OC1(C)C [NOVOBIOCIN] | > 128 µg/mL | > 128 µg/mL | > 128 µg/mL | > 128 µg/mL | 8 µg/mL (≈ 13.1 µM) | 8 µg/mL (≈ 13.1 µM) | > 128 µg/mL |  |  |  |  |  |  |  |  |  |  |  |  |  | 
2 | CCCCCCCC/C=C\CCCCCCCCNC(=N)NCCCCCCCCNC(=N)N | > 128 µg/mL | 32 µg/mL (≈ 66.8 µM) | 128 µg/mL (≈ 267 µM) | 64 µg/mL (≈ 134 µM) | 16 µg/mL (≈ 33.4 µM) | 16 µg/mL (≈ 33.4 µM) | > 128 µg/mL | 4 µg/mL (≈ 8.35 µM) | 4 µg/mL (≈ 8.35 µM) | 4 µg/mL (≈ 8.35 µM) | 2 µg/mL (≈ 4.18 µM) | 4 µg/mL (≈ 8.35 µM) | 4 µg/mL (≈ 8.35 µM) | 4 µg/mL (≈ 8.35 µM) |  |  |  |  |  |  | 
3 | CO[C@H]1/C=C/O[C@@]2(C)Oc3c(C)c(O)c4c(O)c(c(/C=N/N5CCN(C)CC5)c(O)c4c3C2=O)NC(=O)/C(C)=C\C=C\[C@H](C)[C@H](O)[C@@H](C)[C@@H](O)[C@@H](C)[C@H](OC(C)=O)[C@@H]1C [RIFAMPIN] | 32 µg/mL (≈ 38.9 µM) | 16 µg/mL (≈ 19.4 µM) | 32 µg/mL (≈ 38.9 µM) | 32 µg/mL (≈ 38.9 µM) | 4 µg/mL (≈ 4.86 µM) | 16 µg/mL (≈ 19.4 µM) | 32 µg/mL (≈ 38.9 µM) |  |  |  |  |  |  |  |  |  |  |  |  |  | 
4 | CCCCCCCCCCNC(=N)NCCCCCCCCCC |  | 64 µg/mL (≈ 188 µM) | 16 µg/mL (≈ 47.1 µM) |  | 32 µg/mL (≈ 94.2 µM) | 16 µg/mL (≈ 47.1 µM) |  |  |  |  |  |  |  |  | 0 | >=4 | 32 µg/mL | 0 | ≤ 0.125 µg/mL | 8 µg/mL | fold change (FC) (Pseudomonas aeruginosa [20]): 0; fold change (FC) (Klebsiella pneumoniae [21]): 0; MIC (Pseudomonas aeruginosa [22]): 64 µg/mL; MIC (Acinetobacter baumannii [23]): ≤ 0.125 µg/mL; MIC (Klebsiella pneumoniae [24]): 64 µg/mL; MIC (Pseudomonas aeruginosa [25]): 64 µg/mL; fold change (FC) (Acinetobacter baumannii [26]): >=4
5 | N=C(N)NCCCCCCCCNC(=N)N | > 128 µg/mL | > 128 µg/mL | > 128 µg/mL | > 128 µg/mL | > 128 µg/mL | > 128 µg/mL | > 128 µg/mL | > 128 µg/mL | > 128 µg/mL | > 128 µg/mL | 128 µg/mL (≈ 561 µM) | > 128 µg/mL | 128 µg/mL (≈ 561 µM) | > 128 µg/mL | 0 | >=4 | 16 µg/mL | 0 | 8 µg/mL | 8 µg/mL | fold change (FC) (Pseudomonas aeruginosa [20]): 0; fold change (FC) (Klebsiella pneumoniae [21]): 0; MIC (Pseudomonas aeruginosa [22]): 32 µg/mL; MIC (Acinetobacter baumannii [23]): 1 µg/mL; MIC (Klebsiella pneumoniae [24]): 32 µg/mL; MIC (Pseudomonas aeruginosa [25]): 32 µg/mL; fold change (FC) (Acinetobacter baumannii [26]): 0

Reference: ChEMBL document CHEMBL5357066, “Development of Novel Membrane Disrupting Lipoguanidine Compounds Sensitizing Gram-Negative Bacteria to Antibiotics” (ACS Med Chem Lett, 2024)
